Measurements published in ChEMBL document CHEMBL4765334, “Chemical profiling of HIV-1 capsid-targeting antiviral PF74” (Eur J Med Chem, 2020).

What was measured:
[1] = test system: Human immunodeficiency virus 1; assay: Binding affinity to covalently-crosslinked hexameric HIV1 capsid protein A14C/E45C/W184A/M185A mutant expressed in Escherichia coli BL21(DE3)RIL assessed as change in melting temperature at 20 uM incubated for 30 mins by thermal shift dye based fluorescence analysis
Method in brief: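 Thermal shift: 15 μM CA121 in 50 mM sodium phosphate pH 8.0 with Sypro Orange and compound at 20 μM final or DMSO control. Heated 25 to 95 °C at 0.2 °C/10 s; fluorescence Ex 475–500, Em 520–590 nm. ΔTm = Tm(compound) − T0(DMSO) for CA hexamer melting.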

[2] = test system: Human immunodeficiency virus 1; assay: Antiviral activity against HIV1 NL4-3 infected in human TZM-GFP cells assessed as number of GFP positive cells at 2 uM incubated for 48 hrs by imaging reader; assay type: functional; settings: Human immunodeficiency virus 1, NL4-3, TZM
Method in brief: (§1)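 TZM-GFP cells seeded 1 × 10^4/well; after 24 h medium replaced with compound at the stated single concentration, then 24 h later infected with HIV-1 (MOI = 1). After 48 h, GFP-positive cells counted by imaging and percent inhibition determined versus DMSO controls. Duplicate wells, at least two independent experiments.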

TZM = assay: (§2) Cytotoxicity against human TZM-GFP cells incubated for 72 hrs by XTT assay; assay type: cell-based; settings: tzm, 72 h
Method in brief: (§3)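 TZM-GFP cells seeded at 1 × 10^4 per well and exposed continuously to increasing compound concentrations for 72 h. Viable cell number read by XTT proliferation kit. CC50 fitted as log(inhibitor) vs normalized response, variable slope, per independent assay and averaged. Run in duplicate, at least two independent experiments, reported as mean ± standard deviation.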

[3] = test system: Human immunodeficiency virus 1; assay: Antiviral activity against HIV1 NL4-3 infected in human TZM-GFP cells assessed as number of GFP positive cells at 20 uM incubated for 48 hrs by imaging reader; assay type: functional; settings: Human immunodeficiency virus 1, NL4-3, TZM; method in brief: as §1
[4] = test system: Human immunodeficiency virus 1; assay: Antiviral activity against HIV1 NL4-3 infected in human TZM-GFP cells assessed as number of GFP positive cells incubated for 48 hrs by imaging reader; assay type: functional, organism-based; settings: Human immunodeficiency virus 1, NL4-3, TZM
Method in brief: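 TZM-GFP cells seeded 1 × 10^4/well and given increasing compound concentrations 24 h later; infected with HIV-1 NL4-3 (MOI = 1) after a further 24 h. Read-out after 48 h: GFP-positive cell counts (LTR-driven) versus DMSO controls. EC50 fitted as log(inhibitor) vs normalized response, variable slope, per experiment and averaged; mean ± SD, duplicates, at least two independent experiments.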

[5] = as §2; assay type: cell-based; settings: TZM-GFP cells; method in brief: as §3
[6] = Stability of the compound in human plasma assessed as half life incubated for 3 hrs by LC-MS/MS analysis; assay type: ADME, cell-free
[7] = Metabolic stability at phase 1 in mouse liver microsomes assessed as half life at 1 uM in presence of Cobi-cistat CYP3A inhibitor by LC-MS/MS analysis; assay type: ADME, Microsome
[8] = Stability of the compound in mouse plasma assessed as half life incubated for 3 hrs by LC-MS/MS analysis; assay type: ADME, cell-free
[9] = Metabolic stability at phase 1 in human liver microsomes assessed as half life at 1 uM by LC-MS/MS analysis; assay type: ADME, Microsome
[10] = Metabolic stability at phase 1 in human liver microsomes assessed as half life at 1 uM in presence of Cobi-cistat CYP3A inhibitor by LC-MS/MS analysis; assay type: ADME, Microsome
[11] = Metabolic stability at phase 1 in mouse liver microsomes assessed as half life at 1 uM by LC-MS/MS analysis; assay type: ADME, Microsome; settings: microsomes, 1 µM

SMILES	ΔTm [1] [°C]	inhibition at 2 µM [2] [%]	CC50 (TZM) [µM]	inhibition at 20 µM [3] [%]	EC50 [4] [µM]	CC50 at 72 h [5] [µM]	other results
Cc1[nH]c2ccccc2c1CC(=O)N[C@@H](Cc1cccc(Br)c1)C(=O)N(C)c1ccccc1	3.4	0	< 50	94			
Cc1[nH]c2ccccc2c1CC(=O)N[C@@H](Cc1ccccc1)C(=O)N(C)c1cccc(Cl)c1	7.6				1.2	< 50	
CN(C(=O)[C@H](Cc1ccccc1)NC(=O)Cc1c[nH]c2ccccc12)c1cccc(F)c1	2.5	39		97		50	
COc1cccc(N(C)C(=O)[C@H](Cc2ccccc2)NC(=O)Cc2c[nH]c3ccccc23)c1	1.3	41	> 50	97			
CN(C(=O)[C@H](Cc1ccccc1)NC(=O)Cc1c[nH]c2ccccc12)c1cccc(C(F)(F)F)c1	2.8	16	< 50	96			
CN(C(=O)[C@H](Cc1ccccc1)NC(=O)Cc1c[nH]c2ccccc12)c1ccccc1	6.1				0.46	> 100	
CN(C(=O)[C@H](Cc1ccccc1)NC(=O)Cc1c[nH]c2ccccc12)c1cccc(Cl)c1	4.9	38	< 50	99.5			
Cc1[nH]c2ccccc2c1CC(=O)N[C@@H](Cc1ccccc1)C(=O)N1CCC[C@H]1C(=O)Nc1ccccc1	0.6				> 20	> 50	
CCN(C(=O)[C@H](Cc1ccccc1)NC(=O)Cc1c(C)n(C(C)C)c2ccccc12)c1ccccc1	7	39	23	99.7			
Cc1cccc(N(C)C(=O)[C@H](Cc2ccccc2)NC(=O)Cc2c[nH]c3ccccc23)c1	1.6	37	> 50	98			
CN(C(=O)[C@H](Cc1ccccc1)NC(=O)CCc1c[nH]c2ccccc12)c1ccccc1	2.3	0	> 50	98			
CN(C(=O)[C@H](Cc1ccccc1)NC(=O)Cc1c[nH]c2ccccc12)c1ccc(Br)cc1	8.3		45		0.14		t1/2 [6]: > 6 h; t1/2 [7]: 0.867 h; t1/2 [8]: > 6 h; t1/2 [9]: 2.1 min; t1/2 [10]: 2.18 h; t1/2 [11]: 42 s
